Test results published in ChEMBL document CHEMBL3994624, “Antimalarial Pyrido[1,2-a]benzimidazoles: Lead Optimization, Parasite Life Cycle Stage Profile, Mechanistic Evaluation, Killing Kinetics, and in Vivo Oral Efficacy in a Mouse Model” (J Med Chem, 2017).
In brackets after ≈: the same amount, converted by molar mass.

Columns and labels:
Plasmodium falciparum [1] = assay: Anti-plasmodial activity against multidrug resistant Plasmodium falciparum K1 by [3H]-hypoxanthine incorporation assay; assay type: functional
In short: (§1)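 P. falciparum asexual blood-stage growth inhibition by [3H]hypoxanthine incorporation; chloroquine and artesunate run as reference drugs in every experiment; IC50 given as mean of ≥2 independent experiments.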

[2] = Metabolic stability in Balb/c mouse liver microsomes assessed as compound remaining at 1 uM in presence of NADPH after 30 mins by LC-MS/MS analysis; assay type: ADME, microsome; conditions: read-out: Stability
In short: (§2)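 Mouse and human liver microsomes; % compound remaining after 30 min.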

[3] = Selectivity index, ratio of IC50 for CHO cells to IC50 for chloroquine-sensitive Plasmodium falciparum NF54; assay type: toxicity; conditions: hamster, read-out: Ratio IC50
In short: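 Selectivity index = IC50 CHO / IC50 PfNF54.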

CHO = assay: Cytotoxicity against CHO cells after by MTT assay; assay type: cell-based; conditions: Cricetulus griseus
Plasmodium falciparum [4] = assay: Anti-plasmodial activity against chloroquine-sensitive Plasmodium falciparum NF54 by [3H]-hypoxanthine incorporation assay; assay type: functional; in short: as §1
[5] = Kinetic solubility of the compound in FaSSIF at pH 6.5 after 2 hrs by shake flask method; assay type: physicochemical; conditions: read-out: Kinetic_solubility
Huh-7 = assay: Cytotoxicity against human HuH7 cells at 1 to 10 uM after 48 hrs by Alamarblue assay; assay type: cell-based; conditions: huh-7, 48 h
Plasmodium falciparum [6] = assay: Ratio of IC50 for chloroquine-sensitive Plasmodium falciparum NF54 early 2/3 stage gametocytes to IC50 for chloroquine-sensitive Plasmodium falciparum NF54 late 4/5 stage gametocytes; assay type: functional
In short: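 Early (stage II/III) and late (stage IV/V) gametocytes tested in parallel luciferase reporter assays; stage preference = EG IC50/LG IC50.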

Plasmodium falciparum [7] = assay: Anti-plasmodial activity against chloroquine-sensitive Plasmodium falciparum NF54 late 4/5 stage gametocytes assessed as reduction in ATP levels after 24 hrs by BacTiter-Glo reagent based bioluminescence assay; assay type: functional; conditions: NF54, 24 h
[8] = Metabolic stability in human liver microsomes assessed as compound remaining at 1 uM in presence of NADPH after 30 mins by LC-MS/MS analysis; assay type: ADME, microsome; conditions: read-out: Stability; in short: as §2

SMILES | IC50 (Plasmodium falciparum [1]) | selectivity ratio [3] | IC50 (CHO) | IC50 (Plasmodium falciparum [4]) | also measured
CCNCCNc1cc(-c2ccc(S(C)(=O)=O)cc2)c(C#N)c2nc3ccccc3n12 | 330 nM | 658 | 204000 nM | 310 nM | remaining at 0.5 h, 1 µM [2]: 86%; solubility kinetic at 2 h [5]: 40 µM (≈ 17.3 µg/mL)
N#Cc1c(-c2ccc(C(F)(F)F)cc2)cc(NCC2CCS(=O)(=O)CC2)n2c1nc1ccccc12 |  |  |  | > 10000 nM | 
CN1CCN(c2cc(-c3ccc(C(F)(F)F)cc3)c(C#N)c3nc4ccccc4n23)CC1 | 460 nM |  |  | 7260 nM | 
N#Cc1c(-c2ccc(C(F)(F)F)cc2)cc(NCCN2CCC(O)CC2)n2c1nc1ccccc12 |  |  |  | 1100 nM | solubility kinetic at 2 h [5]: < 5 µM
CCNCCNc1cc(-c2ccc(C(F)(F)F)cc2)c(C#N)c2nc3ncccc3n12 | 130 nM | 5 | 4100 nM | 140 nM | solubility kinetic at 2 h [5]: 10 µM (≈ 4.24 µg/mL)
CCNCCNc1cc(-c2ccc(SC)cc2)c(C#N)c2nc3ccccc3n12 |  |  |  | 3900 nM | 
CN1CCC(Oc2cc(-c3ccc(C(F)(F)F)cc3)c(C#N)c3nc4ccccc4n23)CC1 | 960 nM | 6 | 4070 nM | 700 nM | 
CCNCCNc1cc(-c2ccc(Cl)cc2)c(C#N)c2nc3ccccc3n12 | 430 nM | 15 | 9600 nM | 660 nM | Activity (Huh-7): Non-Toxic; Ratio IC50 (Plasmodium falciparum [6]): 1.5; IC50 (Plasmodium falciparum [7]): 690 nM
N#Cc1c(-c2ccc(C(F)(F)F)cc2)cc(NC2CCS(=O)(=O)CC2)n2c1nc1ccccc12 |  |  |  | 7810 nM | 
CCN(CC)CCCC(C)Nc1cc(C(F)(F)F)c(C#N)c2nc3ccccc3n12 (stereo not drawn) |  |  |  | 4130 nM | 
CC[C@H]1CN2CCc3cc(OC)c(OC)cc3[C@@H]2C[C@@H]1C[C@H]1NCCc2cc(OC)c(OC)cc21 [EMETINE] |  |  | 95 nM |  | 
CCNCCNc1cc(-c2cccc(C(F)(F)F)c2)c(C#N)c2nc3ccccc3n12 | 340 nM | 28 | 5920 nM | 210 nM | Activity (Huh-7): Non-Toxic; Ratio IC50 (Plasmodium falciparum [6]): 1.6; IC50 (Plasmodium falciparum [7]): 490 nM
N#Cc1c(-c2ccc(C(F)(F)F)cc2)cc(N2CCC(O)C2)n2c1nc1ccccc12 (stereo not drawn) |  |  |  | 8480 nM | 
CCNCCNc1cc(-c2ccc(C#N)cc2)c(C#N)c2nc3ccccc3n12 | 200 nM | 23 | 3900 nM | 170 nM | Activity (Huh-7): Non-Toxic; Ratio IC50 (Plasmodium falciparum [6]): 1.3; IC50 (Plasmodium falciparum [7]): 2660 nM
CCNCCNc1cc(-c2ccccc2)c(C#N)c2nc3ccccc3n12 | 1070 nM | 26 | 18300 nM | 700 nM | Activity (Huh-7): Non-Toxic; IC50 (Plasmodium falciparum [7]): 1440 nM
N#Cc1c(-c2ccc(C(F)(F)F)cc2)cc(N2CCC(N)CC2)n2c1nc1cc(Cl)cc(Cl)c12 | 210 nM | 7.3 | 2980 nM | 180 nM | 
N#Cc1c(-c2ccc(C(F)(F)F)cc2)cc(NCCN2CCCC2=O)n2c1nc1ccccc12 |  |  |  | 5990 nM | 
CCNCCNc1cc(-c2ccccc2F)c(C#N)c2nc3ccccc3n12 | 1000 nM | 27 | 24400 nM | 890 nM | 
CS(=O)(=O)N1CCC(Nc2cc(-c3ccc(C(F)(F)F)cc3)c(C#N)c3nc4ccccc4n23)CC1 |  |  |  | 5020 nM | 
CC(C)(O)C1CCC(Nc2cc(-c3ccc(C(F)(F)F)cc3)c(C#N)c3nc4ccccc4n23)CC1 (stereo not drawn) |  |  |  | 4960 nM | 
CC1(O)CCC(Nc2cc(-c3ccc(C(F)(F)F)cc3)c(C#N)c3nc4ccccc4n23)CC1 (stereo not drawn) |  |  |  | 6450 nM | 
CS(=O)(=O)N1CCN(CCNc2cc(-c3ccc(C(F)(F)F)cc3)c(C#N)c3nc4ccccc4n23)CC1 |  |  |  | > 10000 nM | 
CC(=O)NCCNc1cc(-c2ccc(C(F)(F)F)cc2)c(C#N)c2nc3ccccc3n12 |  |  |  | 16400 nM | 
CS(=O)(=O)c1ccc(-c2cnc(N)c(-c3ccc(C(F)(F)F)nc3)c2)cc1 [MMV-048] |  |  |  |  | remaining at 0.5 h, 1 µM [2]: 94%; remaining at 0.5 h, 1 µM [8]: 93%

SMILES | IC50 (Plasmodium falciparum [1]) | selectivity ratio [3] | IC50 (CHO) | IC50 (Plasmodium falciparum [4]) | also measured
CCNCCNc1cc(-c2ccc(C(F)(F)F)cc2)c(C#N)c2nc3cnccc3n12 | 840 nM | 6 | 3140 nM | 270 nM | 
CCNCCNc1cc(C(F)(F)F)c(C#N)c2nc3ccccc3n12 |  |  |  | 2930 nM | 
CCNCCNc1cc(-c2ccc(C(F)(F)F)cc2)c(C#N)c2nc3cccc(Br)c3n12 | 240 nM | 2 | 1550 nM | 150 nM | 
CNC1CCN(c2cc(-c3ccc(C(F)(F)F)cc3)c(C#N)c3nc4ccccc4n23)C1 (stereo not drawn) |  |  |  | 1140 nM | 
Cc1c(-c2ccc(C(F)(F)F)cc2)c(C#N)c2nc3ccccc3n2c1NCCN1CCC(O)C1 (stereo not drawn) | 470 nM | 45 | 25000 nM | 550 nM | solubility kinetic at 2 h [5]: < 5 µM
CCNCCNc1cc(-c2ccc([S+](C)[O-])cc2)c(C#N)c2nc3ccccc3n12 (stereo not drawn) |  |  |  | 3810 nM | 
CNC1CCN(c2cc(-c3ccc(C(F)(F)F)cc3)c(C#N)c3nc4ccccc4n23)CC1 | 900 nM | 8 | 6310 nM | 840 nM | 
CN1CCC(Nc2cc(-c3ccc(C(F)(F)F)cc3)c(C#N)c3nc4cc(Cl)c(Cl)cc4n23)CC1 | 190 nM | 6.1 | 4190 nM | 50 nM | 
CCNCCNc1c(F)c(-c2ccc(C(F)(F)F)cc2)c(C#N)c2nc3ccccc3n12 |  |  |  | 5530 nM | remaining at 0.5 h, 1 µM [2]: 35%; remaining at 0.5 h, 1 µM [8]: 39%; solubility kinetic at 2 h [5]: 160 µM (≈ 70.6 µg/mL)
CNC1CCCN(c2cc(-c3ccc(C(F)(F)F)cc3)c(C#N)c3nc4ccccc4n23)C1 (stereo not drawn) |  |  |  | 1380 nM | 
N#Cc1c(-c2ccc(C(F)(F)F)cc2)cc(N2CCNCC2)n2c1nc1ccccc12 | 440 nM |  |  | 3000 nM | 
N#Cc1c(-c2ccc(C(F)(F)F)cc2)cc(NC2CCNCC2)n2c1nc1cc(Cl)cc(Cl)c12 |  | 22.3 | 5900 nM | 260 nM | 
N#Cc1c(-c2ccc(C(F)(F)F)cc2)cc(N2CCC(=O)CC2)n2c1nc1ccccc12 |  |  |  | > 10000 nM | 
N#Cc1c(-c2ccc(C(F)(F)F)cc2)cc(NC2CCC(O)CC2)n2c1nc1ccccc12 (stereo not drawn) |  |  |  | > 10000 nM | 
N#Cc1c(-c2ccc(C(F)(F)F)cc2)cc(N2CCC(O)CC2)n2c1nc1ccccc12 |  |  |  | > 24000 nM | 
CCNCCNc1cc(-c2ccc(C(=O)OC)cc2)c(C#N)c2nc3ccccc3n12 |  |  |  | 1560 nM | Activity (Huh-7): Non-Toxic; Ratio IC50 (Plasmodium falciparum [6]): 1.4; IC50 (Plasmodium falciparum [7]): 1680 nM
N#Cc1c(-c2ccc(C(F)(F)F)cc2)cc(NCC2CCOCC2)n2c1nc1ccccc12 |  |  |  | > 10000 nM | 
N#Cc1c(-c2ccc(C(F)(F)F)cc2)cc(N2CC(O)C2)n2c1nc1ccccc12 |  |  |  | 21300 nM | 
CCNCCNc1cc(-c2ccc(C(F)(F)F)cc2)c(C#N)c2nc3ccc(Br)cc3n12 |  | 63 | 4440 nM | 70 nM | 
N#Cc1c(-c2ccc(C(F)(F)F)cc2)cc(N2CCC(N)CC2)n2c1nc1ccccc12 | 700 nM | 17 | 15800 nM | 950 nM | remaining at 0.5 h, 1 µM [2]: 92%; remaining at 0.5 h, 1 µM [8]: 91%; solubility kinetic at 2 h [5]: < 5 µM
CCNCCNc1cc(-c2ccc(C(F)(F)F)cc2)c(C#N)c2nc3cc(Br)ccc3n12 |  | 5 | 1800 nM | 380 nM | 
Cc1ncc2n1-c1ccc(Cl)cc1C(c1ccccc1F)=NC2 [MIDAZOLAM] |  |  |  |  | remaining at 0.5 h, 1 µM [2]: 1.3%; remaining at 0.5 h, 1 µM [8]: 0.1%
CC(=O)N1CCC(Nc2cc(-c3ccc(C(F)(F)F)cc3)c(C#N)c3nc4ccccc4n23)CC1 |  |  |  | 4420 nM | 
CS(=O)(=O)NCCNc1cc(-c2ccc(C(F)(F)F)cc2)c(C#N)c2nc3ccccc3n12 |  |  |  | 9100 nM | 
